Assay results reported in ChEMBL document CHEMBL5712081, “Signaling function of PRC2 is essential for TCR-driven T cell responses” (J Exp Med, 2018).
Activity calls are given as the source filed them. The rule behind the calls is not given here.

What was measured:
[1] = system: Mus musculus; assay: Protection against Foxp3-DTR expressing C57BL/6 autoimmune mouse model assessed as reversal of splenomegaly at 150 mg/kg after 8 days of Dtx treatment for 5 days; assay type: functional, organism-based; conditions: time 5.0 day
Method in brief: (§1)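 Foxp3-DTR mice were given DTx to deplete Treg cells, with 150 mg/kg inhibitor either at the same time or from day 8 onward. Splenic Foxp3+ Treg frequency was measured, spleen and lymph node size was photographed, and total lymphoid cells in lymph nodes were counted per mouse.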

[2] = system: Mus musculus; assay: Antiinflammatory activity in Foxp3-DTR expressing C57BL/6 autoimmune mouse model assessed as decrease in granulocytes at 150 mg/kg after 8 days of Dtx treatment for 5 days; assay type: functional, organism-based; conditions: time 5.0 day
Method in brief: (§2)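 Foxp3-DTR mice were depleted of Treg cells by DTx injection. They received 150 mg/kg inhibitor either together with DTx or starting on day 8 after DTx began. Total cells and T cells, B cells, granulocytes and macrophages in secondary lymphoid organs were counted.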

[3] = system: Mus musculus; assay: Protection against Foxp3-DTR expressing C57BL/6 autoimmune mouse model assessed as prevention of regulatory t cell depletion at 150 mg/kg after 8 days of Dtx treatment for 5 days; assay type: functional, organism-based; conditions: time 5.0 day; method in brief: as §1
[4] = system: Mus musculus; assay: Antiinflammatory activity in Foxp3-DTR expressing C57BL/6 autoimmune mouse model assessed as decrease in macrophages at 150 mg/kg after 8 days of Dtx treatment for 5 days; assay type: functional, organism-based; conditions: time 5.0 day; method in brief: as §2
[5] = system: Mus musculus; assay: Antiinflammatory activity in Foxp3-DTR expressing C57BL/6 autoimmune mouse model assessed as decrease in B-cells at 150 mg/kg after 8 days of Dtx treatment for 5 days; assay type: functional, organism-based; conditions: time 5.0 day; method in brief: as §2
[6] = molecular target: T1, Histone-lysine N-methyltransferase EZH1 (Homo sapiens, UniProt Q92800); assay: Inhibition of human EZH1
T1 sequence (Q92800 whole entry): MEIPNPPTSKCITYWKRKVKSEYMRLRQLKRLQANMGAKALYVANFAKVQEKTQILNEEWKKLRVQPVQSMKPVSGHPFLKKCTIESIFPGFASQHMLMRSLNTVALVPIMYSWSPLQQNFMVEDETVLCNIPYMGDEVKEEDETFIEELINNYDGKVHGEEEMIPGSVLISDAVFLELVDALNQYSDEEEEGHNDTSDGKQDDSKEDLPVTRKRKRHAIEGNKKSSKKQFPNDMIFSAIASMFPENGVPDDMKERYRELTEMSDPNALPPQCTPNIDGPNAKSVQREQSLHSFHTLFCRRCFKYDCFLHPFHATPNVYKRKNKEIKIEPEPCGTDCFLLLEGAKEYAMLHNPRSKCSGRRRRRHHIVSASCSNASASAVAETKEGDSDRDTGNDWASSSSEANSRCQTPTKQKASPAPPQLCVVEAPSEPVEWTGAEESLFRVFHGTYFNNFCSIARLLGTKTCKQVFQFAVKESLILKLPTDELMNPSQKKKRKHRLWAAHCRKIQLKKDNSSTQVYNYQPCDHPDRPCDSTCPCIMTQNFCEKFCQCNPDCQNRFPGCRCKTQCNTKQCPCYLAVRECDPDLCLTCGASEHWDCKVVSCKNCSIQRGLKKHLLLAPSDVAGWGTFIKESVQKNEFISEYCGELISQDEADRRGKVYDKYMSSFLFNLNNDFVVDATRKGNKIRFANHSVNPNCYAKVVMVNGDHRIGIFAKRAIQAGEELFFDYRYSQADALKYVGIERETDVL

[7] = system: CD4+ T cell; assay: Down-regulation of Erk phosphorylation in human CD4+ T cell upto 50 uM by Western blotting analysis; assay type: functional, cell-based
Method in brief: (§3)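 Purified CD4+ T cells in DMSO or inhibitor were coated with 10 μg/ml anti-CD3 and 2.5 μg/ml anti-CD28 on ice for 20 min. They were cross-linked with 20 μg/ml anti-hamster IgG for 2 or 10 min at 37°C, then lysed in 0.5% NP-40 buffer. pErk1/2 (T202/Y204) was read by Western blot and normalized to total Erk. Three independent experiments.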

[8] = molecular target: T2, Histone-lysine N-methyltransferase EZH1 (Homo sapiens) (UniProt Q92800); assay: Inhibition of Ezh1 in human CD4+ T cell by mass spectrometry analysis; assay type: cell-based
T2 sequence (whole entry): T1 sequence (Q92800 whole entry)

[9] = system: Mus musculus; assay: Protection activity against Foxp3-DTR expressing C57BL/6 autoimmune mouse model assessed as decrease in number of Ki67+ cells at 150 mg/kg after 8 days of Dtx treatment for 5 days; assay type: functional, organism-based; conditions: time 5.0 day
Method in brief: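 Foxp3-DTR mice were given DTx, and 150 mg/kg inhibitor was started on day 8 after DTx initiation. Ki67+ dividing CD19+ B, CD4+ and CD8+ T cells in lymph nodes were measured per mouse. Two experiments, n = 4–15, unpaired Student's t test.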

[10] = system: CD4+ T cell; assay: Anti-proliferative activity against TCR induced mouse CD4+ T cell
[11] = system: CD4+ T cell; assay: Downregulation of Erk phosphorylation in TCR-triggered human CD4+ T cell at 10 uM by Western blotting analysis; assay type: functional, cell-based; method in brief: as §3
[12] = system: CD4+ T cell; assay: Down-regulation of Erk phosphorylation in human CD4+ T cell upto 50 uM in the presence of PMA by Western blotting analysis; assay type: functional, cell-based
Method in brief: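 Purified CD4+ T cells in DMSO or inhibitor were given prewarmed medium with 5 ng/ml PMA for 10 min at 37°C and lysed in 0.5% NP-40 buffer. pErk1/2 (T202/Y204) was detected by Western blot and normalized to total Erk1/2. Three independent experiments.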

[13] = system: Mus musculus; assay: Antiinflammatory activity in Foxp3-DTR expressing C57BL/6 autoimmune mouse model assessed as decrease in T-cells at 150 mg/kg after 8 days of Dtx treatment for 5 days; assay type: functional, organism-based; conditions: time 5.0 day; method in brief: as §2
[14] = system: CD4+ T cell; assay: Down-regulation of Erk phosphorylation in TCR-triggered human CD4+ T cell by Western blotting analysis; assay type: functional, cell-based; method in brief: as §3
[15] = system: CD4+ T cell; assay: Down-regulation of Mek1/2 at S217/221 phosphorylation in TCR-triggered human CD4+ T cell at 10 uM by Western blotting analysis; assay type: functional, cell-based
Method in brief: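 CD4+ T cells in DMSO or 10 µM inhibitor were stimulated with anti-CD3 plus anti-CD28 antibodies. pMek1/2 (S217/221) was measured by Western blot and normalized to total Mek1. Three independent experiments.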

[16] = system: CD4+ T cell; assay: Effect on Erk phosphorylation in TCR-triggered human CD4+ T cell at 10 uM by Western blotting analysis; assay type: functional, cell-based; method in brief: as §3
[17] = molecular target: Histone-lysine N-methyltransferase EZH2 (Homo sapiens) (UniProt Q15910); assay: Inhibition of EZH2 (unknown origin) at 45 nM
Sequence of Histone-lysine N-methyltransferase EZH2 (Homo sapiens) (Q15910 whole entry, looked up): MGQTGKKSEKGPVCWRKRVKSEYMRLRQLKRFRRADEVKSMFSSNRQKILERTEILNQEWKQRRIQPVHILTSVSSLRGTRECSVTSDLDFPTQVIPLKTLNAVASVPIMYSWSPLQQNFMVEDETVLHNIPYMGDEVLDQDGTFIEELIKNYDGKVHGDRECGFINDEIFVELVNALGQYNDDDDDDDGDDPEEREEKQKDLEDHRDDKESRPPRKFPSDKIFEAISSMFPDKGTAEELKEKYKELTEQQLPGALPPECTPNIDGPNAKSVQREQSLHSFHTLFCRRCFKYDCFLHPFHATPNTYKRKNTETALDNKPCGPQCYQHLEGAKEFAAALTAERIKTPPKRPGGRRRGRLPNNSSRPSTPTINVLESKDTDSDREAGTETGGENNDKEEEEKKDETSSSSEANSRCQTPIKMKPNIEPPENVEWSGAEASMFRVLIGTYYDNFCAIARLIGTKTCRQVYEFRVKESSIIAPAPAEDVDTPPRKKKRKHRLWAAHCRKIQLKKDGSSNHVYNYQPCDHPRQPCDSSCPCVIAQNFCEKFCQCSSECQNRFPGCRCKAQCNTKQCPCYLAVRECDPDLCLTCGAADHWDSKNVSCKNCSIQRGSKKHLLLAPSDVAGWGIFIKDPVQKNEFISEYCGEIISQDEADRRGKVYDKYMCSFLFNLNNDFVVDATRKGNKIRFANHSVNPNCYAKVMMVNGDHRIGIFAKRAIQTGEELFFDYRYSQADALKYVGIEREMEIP

[18] = molecular target: T2, Histone-lysine N-methyltransferase EZH1 (Homo sapiens); assay: Inhibition of EZH1 (unknown origin) at 2 nM

Structure (SMILES) | Activity [1] | Activity [2] | Activity [3] | Activity [4] | Activity [5] | IC50 [6] [nM] | Activity [7] | inhibition [8] | Activity [9] | Activity [10] | Activity [11] | Activity [12] | Activity [13] | Activity [14] | Activity [15] | Activity [16] | inhibition [17] | inhibition [18]
Cc1cc(C)c(CNC(=O)c2cc(-c3ccc(N4CCN(C)CC4)nc3)cc3c2c(C)cn3C(C)C)c(=O)[nH]1 | Active | Active | Active | Active | Active | 633 | Active | Active | Active | Active | Active | inactive | Active | – | – | – | – | –
CCCc1cc(C)n(C)c(=O)c1CN(C)C(=O)c1cc(-c2ccc(N3CCN(C(C)C)CC3)nc2)cc2c1cnn2C(C)C | – | – | – | – | – | – | – | – | – | – | – | – | – | inactive | – | – | – | –
CCCc1cc(C)[nH]c(=O)c1CNC(=O)c1cc(-c2ccc(N3CCN(C(C)C)CC3)nc2)cc2c1cnn2C(C)C | – | – | – | – | – | – | – | – | – | – | – | – | – | Active | Active | Active | Active | Active
